We go through 16 compounds from ChEMBL document CHEMBL1132965, “Inhibition of Grb2 SH2 domain binding by non-phosphate-containing ligands. 2. 4-(2-Malonyl)phenylalanine as a potent phosphotyrosyl mimetic” (J Med Chem, 2000).

Sequence of Growth factor receptor-bound protein 2 (P62993 whole entry, the tested form may be a part): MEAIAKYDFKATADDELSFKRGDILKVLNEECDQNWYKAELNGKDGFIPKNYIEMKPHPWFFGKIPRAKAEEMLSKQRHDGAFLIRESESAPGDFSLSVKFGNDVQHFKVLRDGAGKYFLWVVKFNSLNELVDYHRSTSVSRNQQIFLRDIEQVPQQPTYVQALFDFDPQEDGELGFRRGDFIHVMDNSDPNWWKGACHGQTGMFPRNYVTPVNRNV

For the assay, the target named is Growth factor receptor-bound protein 2 (Homo sapiens, UniProt P62993). The assay is described as follows: Inhibition of Growth factor receptor bound protein 2 binding by ELISA assay method. In a few lines:
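Recombinant purified Grb2 SH2-GST fusion protein preincubated with serial inhibitor dilutions, then added to wells coated overnight with biotinylated Shc-derived phosphopeptide (20 ng/mL); blocking with 5% BSA in TBS, washes with 0.1% BSA/TBS. Bound protein detected with anti-GST antibody plus alkaline phosphatase-conjugated goat anti-mouse antibody, p-nitrophenyl phosphate colorimetric read-out. IC50 from serial dilutions, each concentration in triplicate.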
For orientation: In an ELISA, binding on a coated surface is turned into a signal by an enzyme label.
As to `NC(=O)C[C@H](NC(=O)C1(NC(=O)[C@H](Cc2ccc(OC(C(=O)O)C(=O)O)cc2)NC(=O)C(=O)O)CCCCC1)C(=O)NCCCc1cccc2ccccc12`, the IC50 is 1100 nM. `CC(=O)N[C@@H](Cc1ccc(OCC(=O)O)cc1)C(=O)NC1(C(=O)N[C@@H](CC(N)=O)C(=O)NCCCc2cccc3ccccc23)CCCCC1` yielded an IC50 of 68000 nM. As for `NC(=O)C[C@H](NC(=O)C1(NC(=O)[C@H](Cc2ccc(OCC(=O)O)cc2)NC(=O)C(=O)O)CCCCC1)C(=O)NCCCc1cccc2ccccc12`, the figure is 19000 nM; as for `CC(=O)N[C@@H](Cc1ccc(CP(=O)(O)O)cc1)C(=O)NC1(C(=O)N[C@@H](CC(N)=O)C(=O)NCCCc2cccc3ccccc23)CCCCC1`, 20 nM. In the case of `Cc1ccc2c(ccn2CCCNC(=O)[C@H](CC(N)=O)NC(=O)C2(NC(=O)[C@H](Cc3ccc(C(C(=O)O)C(=O)O)cc3)NC(=O)C(=O)O)CCCCC2)c1`, the IC50 worked out at 8 nM. `NC(=O)C[C@H](NC(=O)C1(NC(=O)[C@H](Cc2ccc(C(C(=O)O)C(=O)O)cc2)NC(=O)C(=O)O)CCCCC1)C(=O)NCCCc1cccc2ccccc12`: the IC50 was found to be 70 nM. For `NC(=O)C[C@H](NC(=O)C1(NC(=O)[C@H](Cc2ccc(C(F)(C(=O)O)C(=O)O)cc2)NC(=O)C(=O)O)CCCCC1)C(=O)NCCCc1cccc2ccccc12`, the IC50 was determined as 170 nM. To `NC(=O)C[C@H](NC(=O)C1(NC(=O)[C@H](Cc2ccc(CC(=O)O)cc2)NC(=O)C(=O)O)CCCCC1)C(=O)NCCCc1cccc2ccccc12` belongs 1000 nM. As for `CC(=O)N[C@@H](Cc1ccc(OC(C(=O)O)C(=O)O)cc1)C(=O)NC1(C(=O)N[C@@H](CC(N)=O)C(=O)NCCCc2cccc3ccccc23)CCCCC1`, the IC50 was 2750 nM.

As for `CC(=O)N[C@@H](Cc1ccc(C(C(=O)O)C(=O)O)cc1)C(=O)NC1(C(=O)N[C@@H](CC(N)=O)C(=O)NCCCc2cccc3ccccc23)CCCCC1`, the IC50 stood at 160 nM. As for `CC(=O)N[C@@H](Cc1ccc(CC(=O)O)cc1)C(=O)NC1(C(=O)N[C@@H](CC(N)=O)C(=O)NCCCc2cccc3ccccc23)CCCCC1`, the figure is 6400 nM; as for `Cc1ccc2c(ccn2CCCNC(=O)[C@H](CC(N)=O)NC(=O)C2(NC(=O)[C@H](Cc3ccc(CP(=O)(O)O)cc3)NC(=O)C(=O)O)CCCCC2)c1`, 2 nM. As for `CC(=O)N[C@@H](Cc1ccc(C(C(=O)O)C(=O)O)cc1)C(=O)NC1(C(=O)N[C@@H](CC(N)=O)C(=O)NCCCn2ccc3cc(C)ccc32)CCCCC1`, the figure is 12 nM; as for `CC(=O)N[C@@H](Cc1ccc(C(F)(C(=O)O)C(=O)O)cc1)C(=O)NC1(C(=O)N[C@@H](CC(N)=O)C(=O)NCCCc2cccc3ccccc23)CCCCC1`, 680 nM. To `NC(=O)C[C@H](NC(=O)C1(NC(=O)[C@H](Cc2ccc(CP(=O)(O)O)cc2)NC(=O)C(=O)O)CCCCC1)C(=O)NCCCc1cccc2ccccc12` belongs 50 nM; to `CC(=O)N[C@@H](Cc1ccc(CP(=O)(O)O)cc1)C(=O)NC1(C(=O)N[C@@H](CC(N)=O)C(=O)NCCCn2ccc3cc(C)ccc32)CCCCC1`, 4 nM.

By IC50 is commonly meant the concentration that gives 50% inhibition. A high value points to a need for much substance.
